The text below walks through data of ChEMBL document CHEMBL3407418, “Fragment-based drug discovery of 2-thiazolidinones as BRD4 inhibitors: 2. Structure-based optimization” (J Med Chem, 2015).

For orientation: IC50 means the point on the concentration scale where inhibition reaches its midpoint. Low readings indicate greater potency in that assay, high ones weaker potency in that assay. The term ΔTm denotes the shift of the melting midpoint relative to a reference. The term inhibition denotes the drop in the measured response relative to a control, in per cent. A higher inhibition goes with strong suppression.

In data set [1] the target is T1, Bromodomain-containing protein 4 (Homo sapiens, UniProt O60885). Briefly: Inhibition of BRD4(1) (unknown origin) incubated for 4 hrs by (+)-JQ1 fluorescent ligand based fluorescence anisotrophy.
The test system of the next data set is HT-29. Briefly: Growth inhibition of human HT-29 cells after 72 hrs by SRB assay. It counts as functional, cell-based. The conditions noted are these: HT-29, 72 h. The gist of the method: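 HT-29 cells are grown in McCoy's 5A with 10% FBS at 37 °C, 5% CO2. DMSO stocks (0.01 mol/L) are diluted in normal saline just before use. Cells are treated in triplicate with gradient concentrations for 72 h at 37 °C.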

The target of data set [2] is Bromodomain-containing protein 2 (Homo sapiens) (UniProt P25440). Briefly: Binding affinity to BRD2(1) (unknown origin) assessed as increase in protein melting temperature at 50 umol by real-time PCR system based thermal shift assay. The gist of the method: (§1)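 Bromodomain proteins in 10 mmol HEPES pH 7.5, 500 mmol NaCl at 75 μg/mL final; compound at 50 µmol final; SYPRO Orange probe at 1:1000. Four replicates per protein mixture. Melt curve read on a real-time PCR instrument, heating 25 °C to 99 °C at 1 °C/min under continuous fluorescence reading; binding taken as the rise in protein melting temperature.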
Bromodomain-containing protein 2 (Homo sapiens), sequence (P25440 whole entry, looked up): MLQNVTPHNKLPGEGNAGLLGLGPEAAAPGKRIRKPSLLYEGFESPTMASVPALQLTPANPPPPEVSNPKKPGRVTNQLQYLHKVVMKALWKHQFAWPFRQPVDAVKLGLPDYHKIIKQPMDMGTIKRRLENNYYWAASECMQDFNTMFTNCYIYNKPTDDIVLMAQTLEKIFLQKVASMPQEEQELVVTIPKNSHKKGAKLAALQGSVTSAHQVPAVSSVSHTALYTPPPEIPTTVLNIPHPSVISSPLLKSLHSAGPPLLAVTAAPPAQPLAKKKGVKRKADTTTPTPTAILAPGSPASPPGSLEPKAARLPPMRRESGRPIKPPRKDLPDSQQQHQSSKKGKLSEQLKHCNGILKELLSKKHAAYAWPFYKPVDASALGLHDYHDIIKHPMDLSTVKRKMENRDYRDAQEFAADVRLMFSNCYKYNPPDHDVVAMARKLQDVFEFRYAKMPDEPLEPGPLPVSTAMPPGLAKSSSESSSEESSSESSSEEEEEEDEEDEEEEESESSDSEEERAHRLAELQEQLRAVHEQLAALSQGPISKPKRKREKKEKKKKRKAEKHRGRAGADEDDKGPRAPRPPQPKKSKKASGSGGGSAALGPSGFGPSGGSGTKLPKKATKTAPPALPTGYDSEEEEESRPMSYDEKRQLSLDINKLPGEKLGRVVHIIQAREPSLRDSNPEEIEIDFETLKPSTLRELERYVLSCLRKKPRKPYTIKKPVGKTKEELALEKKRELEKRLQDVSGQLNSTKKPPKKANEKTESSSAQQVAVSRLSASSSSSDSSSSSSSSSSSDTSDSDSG

For data set [3], the target named is T2, ATPase family AAA domain-containing protein 2 (Homo sapiens) (UniProt Q6PL18).
T2 sequence (whole entry): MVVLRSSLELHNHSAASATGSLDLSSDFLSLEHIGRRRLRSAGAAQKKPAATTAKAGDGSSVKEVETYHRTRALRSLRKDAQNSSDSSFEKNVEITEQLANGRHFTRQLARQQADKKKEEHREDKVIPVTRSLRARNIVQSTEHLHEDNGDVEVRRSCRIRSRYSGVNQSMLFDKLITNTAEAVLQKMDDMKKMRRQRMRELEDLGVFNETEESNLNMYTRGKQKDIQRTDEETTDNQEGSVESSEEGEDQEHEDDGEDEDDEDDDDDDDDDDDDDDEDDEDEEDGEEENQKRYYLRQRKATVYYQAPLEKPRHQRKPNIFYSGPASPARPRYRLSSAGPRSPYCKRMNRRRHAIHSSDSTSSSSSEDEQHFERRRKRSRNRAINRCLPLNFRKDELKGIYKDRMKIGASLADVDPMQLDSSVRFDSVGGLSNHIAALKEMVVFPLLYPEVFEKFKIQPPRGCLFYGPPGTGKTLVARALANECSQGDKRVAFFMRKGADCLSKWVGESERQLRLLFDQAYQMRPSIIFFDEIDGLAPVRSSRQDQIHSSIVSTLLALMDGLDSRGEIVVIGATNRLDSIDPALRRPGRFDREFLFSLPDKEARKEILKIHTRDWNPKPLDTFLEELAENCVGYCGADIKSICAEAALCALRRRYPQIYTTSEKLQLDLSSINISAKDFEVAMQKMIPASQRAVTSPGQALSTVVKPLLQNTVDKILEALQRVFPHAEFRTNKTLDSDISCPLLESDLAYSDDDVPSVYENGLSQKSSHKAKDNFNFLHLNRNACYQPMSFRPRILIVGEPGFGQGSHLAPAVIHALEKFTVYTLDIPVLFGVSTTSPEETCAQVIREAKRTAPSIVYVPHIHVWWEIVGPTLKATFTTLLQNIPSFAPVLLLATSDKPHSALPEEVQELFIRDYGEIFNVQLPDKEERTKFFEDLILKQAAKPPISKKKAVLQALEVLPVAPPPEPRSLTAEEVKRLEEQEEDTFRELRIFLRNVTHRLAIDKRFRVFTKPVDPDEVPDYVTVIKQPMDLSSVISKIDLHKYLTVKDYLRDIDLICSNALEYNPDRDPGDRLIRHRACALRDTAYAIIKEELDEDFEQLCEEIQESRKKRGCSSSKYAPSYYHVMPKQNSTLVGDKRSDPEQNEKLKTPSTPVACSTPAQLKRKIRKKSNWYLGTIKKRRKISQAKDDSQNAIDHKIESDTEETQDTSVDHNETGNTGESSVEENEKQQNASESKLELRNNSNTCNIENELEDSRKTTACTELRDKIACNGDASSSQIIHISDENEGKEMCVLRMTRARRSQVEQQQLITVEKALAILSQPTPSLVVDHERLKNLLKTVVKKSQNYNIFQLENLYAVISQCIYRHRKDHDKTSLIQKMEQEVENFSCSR
Briefly: Binding affinity to ATAD2 (unknown origin) assessed as increase in protein melting temperature at 50 umol by real-time PCR system based thermal shift assay. In outline:
as §1

The target in another data set is CYP3A4 (Homo sapiens, UniProt P08684). Briefly: Inhibition of CYP3A4 in human liver microsomes at 10 uM preincubated for 5 mins before NADPH addition and measured after 20 mins post NADPH addition. The class given is ADME. In general terms: Liver microsomes are vesicles of endoplasmic reticulum, rich in cytochrome P450 enzymes.
CYP3A4, sequence (P08684 whole entry): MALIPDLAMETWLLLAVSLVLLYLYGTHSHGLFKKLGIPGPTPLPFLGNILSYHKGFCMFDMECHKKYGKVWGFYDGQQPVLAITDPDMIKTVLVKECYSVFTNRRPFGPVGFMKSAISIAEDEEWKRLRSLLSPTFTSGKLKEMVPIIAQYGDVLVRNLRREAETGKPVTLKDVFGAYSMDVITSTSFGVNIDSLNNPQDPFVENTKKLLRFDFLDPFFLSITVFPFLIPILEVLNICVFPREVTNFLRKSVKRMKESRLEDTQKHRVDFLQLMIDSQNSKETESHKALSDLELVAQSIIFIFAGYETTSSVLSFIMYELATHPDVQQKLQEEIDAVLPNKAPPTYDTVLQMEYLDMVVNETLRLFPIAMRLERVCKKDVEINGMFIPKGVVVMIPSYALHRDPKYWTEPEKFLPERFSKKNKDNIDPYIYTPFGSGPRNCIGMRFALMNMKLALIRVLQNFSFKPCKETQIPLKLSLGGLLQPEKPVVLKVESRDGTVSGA
The next data set addresses T3, CYP1A2 (Homo sapiens, UniProt P05177).
T3 sequence (P05177 whole entry): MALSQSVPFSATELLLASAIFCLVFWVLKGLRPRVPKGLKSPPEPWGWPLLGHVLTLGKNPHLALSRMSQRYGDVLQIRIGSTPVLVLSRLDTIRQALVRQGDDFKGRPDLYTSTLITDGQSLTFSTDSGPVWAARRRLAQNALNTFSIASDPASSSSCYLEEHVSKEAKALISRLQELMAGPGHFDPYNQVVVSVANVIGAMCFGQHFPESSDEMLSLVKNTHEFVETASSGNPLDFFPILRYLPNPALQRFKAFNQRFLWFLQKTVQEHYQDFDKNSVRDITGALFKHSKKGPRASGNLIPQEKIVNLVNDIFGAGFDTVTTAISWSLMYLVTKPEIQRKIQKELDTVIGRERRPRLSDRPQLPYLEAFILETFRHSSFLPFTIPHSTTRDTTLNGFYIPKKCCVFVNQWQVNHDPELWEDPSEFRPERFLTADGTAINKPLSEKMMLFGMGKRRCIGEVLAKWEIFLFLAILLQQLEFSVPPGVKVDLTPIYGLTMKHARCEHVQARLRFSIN
Briefly: Inhibition of CYP1A2 in human liver microsomes at 10 uM using phenacetin substrate preincubated for 5 mins before NADPH addition and measured after 20 mins post NADPH addition. The class given is ADME. The conditions noted are these: probe phenacetin. The gist of the method:
(§2)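 Human liver microsomes 0.2 mg/mL, 1 mmol NADPH, 100 mmol phosphate pH 7.4, probe cocktail (10 μM midazolam, 100 μM testosterone, 10 μM dextromethorphan, 20 μM diclofenac, 100 μM phenacetin, 100 μM mephenytoin), test compound 10 μM or PBS; organic solvent <1%. 5 min preincubation at 37 °C, NADPH-generating system start, 20 min reaction; inhibition from metabolite formation relative to PBS.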

In a further data set the target is CYP2C19 (Homo sapiens, UniProt P33261). Briefly: Inhibition of CYP2C19 in human liver microsomes at 10 uM using mephenytoin substrate preincubated for 5 mins before NADPH addition and measured after 20 mins post NADPH addition. It counts as ADME. The following applies: probe mephenytoin. In outline: as §2
CYP2C19, sequence (P33261 whole entry): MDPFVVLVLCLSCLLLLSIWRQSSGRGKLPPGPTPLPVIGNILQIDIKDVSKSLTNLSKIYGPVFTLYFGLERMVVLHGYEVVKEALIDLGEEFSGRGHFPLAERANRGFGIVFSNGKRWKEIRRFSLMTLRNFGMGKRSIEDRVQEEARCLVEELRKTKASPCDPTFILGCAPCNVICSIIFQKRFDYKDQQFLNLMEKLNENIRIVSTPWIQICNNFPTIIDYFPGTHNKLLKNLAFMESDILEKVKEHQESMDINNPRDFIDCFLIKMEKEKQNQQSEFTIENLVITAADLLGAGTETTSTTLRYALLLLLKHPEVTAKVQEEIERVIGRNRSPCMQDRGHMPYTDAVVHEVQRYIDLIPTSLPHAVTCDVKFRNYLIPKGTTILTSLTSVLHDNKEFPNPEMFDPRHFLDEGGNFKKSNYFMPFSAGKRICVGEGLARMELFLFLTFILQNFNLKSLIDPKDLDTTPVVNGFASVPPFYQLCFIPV
For data set [4], the target named is T1, Bromodomain-containing protein 4.
Data set [5] in a line: Growth inhibition of human MM1S cells after 72 hrs by CellTiter-Glo luminescent cell viability assay. The following applies: MM1.S.

Turning to `Nc1ccc(-c2csc(=O)[nH]2)cc1S(=O)(=O)NC1CCCC1`, the values for the IC50 (in data set [1]; in the data set on HT-29; in [5]) were 120 nM, 3280 nM and 793 nM, respectively. Moreover, the ΔTm in data set [2] was 4.06 °C; in data set [3], 3.28 °C; in data set [4], 7.76 °C. In addition, the inhibition at 20 min, 10 µM on CYP3A4 was found to be 82%; at CYP1A2, 22%; against CYP2C19, 57%.

Take `Cc1c(Br)cc(-c2csc(=O)[nH]2)cc1S(=O)(=O)NC1CCCC1`: the IC50 in data set [1] was determined as 60 nM; in the data set on HT-29, 5460 nM; in data set [5] it was 999 nM. The figures for the ΔTm in data set [2], in data set [3] and in data set [4] were 5.92 °C, 3.42 °C and 9.22 °C, respectively. The inhibition at 20 min, 10 µM against CYP3A4 was found to be 53%; at CYP1A2 it was 47%; on CYP2C19 it was 28%.

For `Cc1c(N)cc(-c2csc(=O)[nH]2)cc1S(=O)(=O)NC1CCCC1`, the IC50 in [1] worked out at 140 nM; in the data set on HT-29 it was 860 nM; in data set [5], 570 nM. The ΔTm in [2] was determined as 5.04 °C; in data set [3], 2.7 °C; in data set [4] it was 7.25 °C. Also, the inhibition at 20 min, 10 µM against CYP3A4 is 46%; at CYP1A2, 17%; at CYP2C19 it was 3%.

In the case of `COc1ccc(-c2csc(=O)[nH]2)cc1S(=O)(=O)NC1CCCC1`, the figures for the IC50 (in data set [1]; in the data set with HT-29; in data set [5]) were 760 nM, 3930 nM and 2420 nM, respectively. For the same molecule, the ΔTm in [2] is 2.82 °C; in [3], 1.36 °C; in [4], 5.19 °C. The inhibition at 20 min, 10 µM against CYP3A4 was 30%; against CYP1A2, 3%; against CYP2C19 it was 26%.

Turning to `Cc1ccc(-c2csc(=O)[nH]2)cc1S(=O)(=O)NC1CCCC1`, the IC50 in data set [1] amounted to 220 nM; in the data set on HT-29, 3950 nM; in [5] it was 1900 nM. For the same molecule, the ΔTm in data set [2] was found to be 3.47 °C; in data set [3], 1.44 °C; in data set [4] it was 6.3 °C. Further, the results for the inhibition at 20 min, 10 µM at CYP3A4, on CYP1A2 and at CYP2C19 were 68%, 52% and 45%, respectively.

On to `O=C(Nc1cc(-c2csc(=O)[nH]2)cc(S(=O)(=O)NC2CCCC2)c1)C1CC1`, for which the IC50 is 60 nM in [1], 5690 nM with HT-29 and 1060 nM in [5]. Moreover, the ΔTm in data set [2] stood at 5.63 °C; in data set [3], 3.55 °C; in [4], 8.48 °C. The inhibition at 20 min, 10 µM worked out at 21% against CYP3A4, 29% on CYP1A2 and 32% against CYP2C19.
